Consider two compounds from ChEMBL document CHEMBL1137328, “5-pyrrolidinylsulfonyl isatins as a potential tool for the molecular imaging of caspases in apoptosis” (J Med Chem, 2006).

Active and inactive are the calls of the source. No cut-off for these calls is given here. A value given as a limit tells only on which side of the number the result lay.

Experiment [1] has as its system HUVEC. Description: Inhibition of caspase 9 processing in apoptotic HUVEC at 100 uM. Format: functional, cell-based. Conditions: Homo sapiens. The essentials: (§1)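 HUVEC grown on gelatin-coated dishes in RPMI-1640 with 15% calf serum, heparin and pituitary extract. Cells were preincubated 30 min with compound. Apoptosis was then induced by growth-factor withdrawal (RPMI-1640 alone), with compound present, for 8 h at 37 °C. Lysates (30 µg) were run on 15% SDS-PAGE Western blots for processed caspase-3 (p17/p12), caspase-8, caspase-9, cleaved PARP ([…]) and lamin A/C. Z-VAD-fmk served as full-inhibition control and β-actin as loading control.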

Experiment [2] relates to HUVEC. Description: Inhibition of caspase 9 processing in apoptotic HUVEC at 50 uM. The format is functional, cell-based. As to conditions: Homo sapiens. The essentials: as §1
Experiment [3] concerns HUVEC. Nature of the experiment: Inhibition of PARP cleavage in apoptotic HUVEC at 100 uM. The format is functional, cell-based. Conditions: Homo sapiens. The essentials:
as §1

Experiment [4] addresses T1, Caspase-3 (Homo sapiens, UniProt P42574).
T1 sequence (P42574 whole entry): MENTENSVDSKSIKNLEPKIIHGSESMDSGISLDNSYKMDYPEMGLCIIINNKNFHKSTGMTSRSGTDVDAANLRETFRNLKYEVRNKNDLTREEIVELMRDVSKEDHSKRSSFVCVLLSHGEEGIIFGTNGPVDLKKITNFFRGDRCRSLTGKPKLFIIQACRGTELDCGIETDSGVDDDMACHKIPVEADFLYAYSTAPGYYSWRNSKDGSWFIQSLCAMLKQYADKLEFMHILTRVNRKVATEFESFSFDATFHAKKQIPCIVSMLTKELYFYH
Nature of the experiment: Binding affinity to human caspase 3. In a few lines:
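Recombinant full-length human caspase-3 (1 unit/assay, 0.5 pM) preincubated 10 min at 37 °C with isatin in DMSO (single doses, 5 pM–500 µM) in 25 mM HEPES pH 7.5, 0.1% CHAPS, 50 mM KCl, 5 mM β-mercaptoethanol. Ac-DEVD-AMC (10 µM final) then added for 10 min. IC50 by nonlinear regression, converted to Ki = IC50/(1+[S]/KM). Mean of three assays.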

In experiment [5] the test system is HUVEC. Description: Inhibition of lamin A/C cleavage in apoptotic HUVEC at 100 uM. The format is functional, cell-based. As to conditions: Homo sapiens. In a few lines: as §1
For a further experiment, the target named is T2, Caspase-7 (Homo sapiens, UniProt P55210).
T2 sequence (P55210 whole entry): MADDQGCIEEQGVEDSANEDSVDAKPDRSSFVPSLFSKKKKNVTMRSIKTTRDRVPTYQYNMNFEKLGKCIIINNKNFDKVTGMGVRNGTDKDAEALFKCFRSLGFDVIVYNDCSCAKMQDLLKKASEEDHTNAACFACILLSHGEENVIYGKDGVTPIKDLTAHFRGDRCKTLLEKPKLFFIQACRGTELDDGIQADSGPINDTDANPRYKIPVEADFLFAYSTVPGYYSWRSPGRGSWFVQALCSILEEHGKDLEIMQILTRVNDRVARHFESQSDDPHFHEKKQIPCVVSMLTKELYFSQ
Nature of the experiment: Inhibition of caspase 7. The essentials:
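Inhibitor in DMSO (final 5 pM–500 µM, single doses) preincubated 10 min, then Ac-DEVD-AMC (final 10 µM) reacted 10 min. Cleaved AMC quantified by fluorescence; IC50 by nonlinear regression.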

Experiment [6] deals with HUVEC. Nature of the experiment: Inhibition of caspase 8 processing in apoptotic HUVEC at 50 uM. The format is functional, cell-based. As to conditions: Homo sapiens. In a few lines:
as §1

Experiment [7] concerns the target T1, Caspase-3. Nature of the experiment: Inhibition of caspase 3. The essentials: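 Recombinant human caspases (0.5 units/assay) preincubated 10 min at 37 °C with isatin in DMSO (single doses, 5 pM–500 µM). The buffer for all was 0.1% CHAPS, 100 mM NaCl, 2 mM EDTA, 10% sucrose, with 20 mM HEPES pH 7.4. Caspase-1 used 100 mM HEPES and β-mercaptoethanol, and caspase-7 used β-mercaptoethanol. AMC substrates at 10 µM for 10 min: YVAD (caspase-1), DEVD (caspase-3/-7), VEID (caspase-6), IETD (caspase-8). IC50 by nonlinear regression.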

The target in the next experiment is T3, Caspase-1 (Homo sapiens, UniProt P29466).
T3 sequence (P29466 whole entry): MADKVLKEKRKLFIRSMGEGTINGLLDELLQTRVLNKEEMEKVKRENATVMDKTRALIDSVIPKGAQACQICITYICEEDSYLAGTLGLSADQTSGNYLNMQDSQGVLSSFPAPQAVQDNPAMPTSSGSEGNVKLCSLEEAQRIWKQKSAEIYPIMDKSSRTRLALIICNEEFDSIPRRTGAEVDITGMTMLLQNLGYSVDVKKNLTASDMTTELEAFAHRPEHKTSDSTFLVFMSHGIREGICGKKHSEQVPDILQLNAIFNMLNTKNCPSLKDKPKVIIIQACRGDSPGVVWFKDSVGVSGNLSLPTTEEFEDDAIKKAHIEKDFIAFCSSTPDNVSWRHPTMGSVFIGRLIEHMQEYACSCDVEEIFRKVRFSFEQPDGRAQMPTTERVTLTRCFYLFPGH
Description: Inhibition of caspase 1. The essentials: (§2)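 Recombinant human caspase-1, -6 or -8 at 0.5 units per assay, preincubated 10 min at 37 °C with compound in DMSO at single doses from 5 pM to 500 µM. Fluorogenic AMC substrate then added at 10 µM final (caspase-1 Ac-YVAD-AMC, caspase-6 Ac-VEID-AMC, caspase-8 Ac-IETD-AMC) for a further 10 min. Read-out was AMC fluorescence. IC50 taken by nonlinear regression.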

A further experiment addresses Caspase-8 (Homo sapiens, UniProt Q14790). Description: Inhibition of caspase 8. In a few lines: as §2
For experiment [8], the system named is HUVEC. Description: Inhibition of caspase 8 processing in apoptotic HUVEC at 100 uM. The format is functional, cell-based. Conditions: Homo sapiens. In a few lines:
as §1

In experiment [9] the test system is HUVEC. Description: Inhibition of caspase 3 processing in apoptotic HUVEC at 10 uM. The format is functional, cell-based. As to conditions: Homo sapiens. The essentials: as §1
Another experiment concerns the target T4, Caspase-6 (Homo sapiens, UniProt P55212).
T4 sequence (P55212 whole entry): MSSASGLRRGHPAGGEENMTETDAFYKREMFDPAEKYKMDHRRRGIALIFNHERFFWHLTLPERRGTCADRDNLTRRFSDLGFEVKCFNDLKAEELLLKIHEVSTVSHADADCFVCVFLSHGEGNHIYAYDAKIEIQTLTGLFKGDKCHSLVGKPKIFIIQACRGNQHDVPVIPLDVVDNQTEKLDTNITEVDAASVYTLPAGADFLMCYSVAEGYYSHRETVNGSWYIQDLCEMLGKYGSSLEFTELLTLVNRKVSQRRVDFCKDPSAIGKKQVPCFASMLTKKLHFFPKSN
Description: Inhibition of caspase 6. In a few lines: as §2

Experiment [10] concerns the target T1, Caspase-3. Nature of the experiment: Inhibition of caspase 3 in neutrophils.

Sequence of Caspase-8 (Q14790 217-374 limits assumed): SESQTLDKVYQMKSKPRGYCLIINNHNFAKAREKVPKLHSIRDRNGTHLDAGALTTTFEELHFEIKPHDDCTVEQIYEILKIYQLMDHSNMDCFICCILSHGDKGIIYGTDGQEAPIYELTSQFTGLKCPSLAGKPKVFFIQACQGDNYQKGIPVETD
Sequence of Caspase-8 (Q14790 385-479 limits assumed): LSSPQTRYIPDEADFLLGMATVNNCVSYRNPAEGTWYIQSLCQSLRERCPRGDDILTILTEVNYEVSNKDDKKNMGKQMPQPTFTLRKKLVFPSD

For the compound `COC[C@@H]1CCCN1S(=O)(=O)c1ccc2c(c1)C(=O)C(=O)N2Cc1ccc(OCCF)cc1`, the outcome in the experiment on HUVEC [1], with HUVEC [2], in the experiment on HUVEC [3], with HUVEC [5], with HUVEC [6] and with HUVEC [8] was Active. For the same compound, the result in the experiment on HUVEC [9] was Active. On Caspase-3 [4], this compound had an inhibition constant (Ki) of 17.9 nM. In addition, the IC50 is 93.3 nM on Caspase-7; 36.4 nM against Caspase-3 [7]; above 25000 nM at Caspase-1; above 25000 nM on Caspase-8; above 25000 nM against Caspase-6.

With `CN1C(=O)C(=O)c2cc(S(=O)(=O)N3CCC[C@H]3COc3ccccc3)ccc21`, the IC50 was 10000 nM on Caspase-3 [10]; 190 nM at Caspase-7; 114 nM against Caspase-3 [7]; above 500000 nM against Caspase-1; above 500000 nM on Caspase-8; above 500000 nM against Caspase-6. This compound came in with an inhibition constant (Ki) at Caspase-3 [4] of 56.1 nM.

Usually Ki stands for a dissociation constant, usually derived from enzyme kinetics or from competition with a known ligand. Higher therefore signals weaker binding. The IC50 is the concentration needed to halve the response being measured. The low end stands for inhibition by little substance, the high end for a need for much substance.
